How the values were obtained:
PSMA(+) LNCaP tumors = experiment: Small-animal PET imaging in mice bearing subcutaneous LNCaP tumors; type: in vivo; conditions: for peak (maximum) kidney uptake / time of peak kidney uptake postadministration: dynamic PET kidney TAC; for absolute tumor uptake, fold lower in comparison to ^68Ga-1 / specificity of tumor accumulation: PET; for specificity of tumor accumulation: PSMA(+) LNCaP tumors, blocking with PMPA 20 nmol/mouse; for peak tumor uptake: subcutaneous LNCaP tumor, iv
Summary of the method: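 Athymic Balb/c nude mice carried LNCaP xenografts (5.0 million cells sc, right shoulder, in Matrigel 1:1), imaged at ~200-300 mg. Dosing was by iv tail vein in PBS pH7.4: static 15.4-18.7 MBq (~0.56-0.68 nmol), dynamic ~28 MBq. Mice were under isoflurane. Dynamic scans ran 3500 s; static scans at 0.5, 1, 2 and 3 h. Decay-corrected VOI %ID/g was taken. Blocking used coinjected PMPA 20 nmol/mouse (n = 3).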

Lipophilicity = type: physicochemical; conditions: shake-flask
Metabolism in vivo = conditions: mice, 15 minutes after injection, HPLC
Summary of the method: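 Mice (n = 2/group) received 7.3-11.1 MBq (0.3-0.4 nmol) of ⁶⁸Ga-radiotracer in PBS by tail-vein injection and were killed at 15 min. Heparinized blood was spun at 1700 g for 5 min. Plasma was ultrafiltered (30 kDa cutoff, 9660 g, 10 min). Filtrate and protein fractions were gamma-counted, and filtrate aliquots were analysed by RP-HPLC for metabolites.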

[1] = Stability of formulated radiotracer in saline or PBS; type: physicochemical; conditions: incubation in saline or PBS at 37°C for over 4 hours

LogD (n-octanol: PBS pH7.4) (Lipophilicity) | time of peak tumor uptake postadministration (PSMA(+) LNCaP tumors; dynamic PET, LNCaP tumor) [min] | absolute tumor uptake after 3 hours postadministration (PSMA(+) LNCaP tumors; static PET, LNCaP tumor) | Compound | peak (maximum) kidney uptake (PSMA(+) LNCaP tumors) | time of peak kidney uptake postadministration (PSMA(+) LNCaP tumors) [s] | tumor-associated radioactivity after 3500 seconds (PSMA(+) LNCaP tumors; dynamic PET, LNCaP tumor) [%ID/g] | absolute tumor uptake, fold lower in comparison to ^68Ga-1 (PSMA(+) LNCaP tumors; LNCaP tumor) [fold] | specificity of tumor accumulation (PSMA(+) LNCaP tumors) | peak tumor uptake (PSMA(+) LNCaP tumors; dynamic PET) | tumor-associated activity retained for up to 3 hours (PSMA(+) LNCaP tumors; static PET, LNCaP tumor) | radiotracer intact in soluble fraction of the blood pool (Metabolism in vivo) [%] | stability with respect to changes in RCP [1]
−4.06 ± 0.10 | – | – | O=C([O-])CN(CCN(CC(=O)[O-])Cc1cc(CCC(=O)NCCCCCC(=O)NCCCC[C@H](NC(=O)N[C@@H](CCC(=O)O)C(=O)O)C(=O)O)ccc1[O-])Cc1cc(CCC(=O)O)ccc1[O-].[68Ga+3].[OH3+] [^68Ga-1, ^68Ga-HBED-CC-PSMA, reference compound] | around 30 %ID/g | ~500 | > 8.0 | – | – | – | – | – | –
−3.24 ± 0.05 | 5 to 10 | 0.8-1.2 %ID/g | ^68Ga-DFO-Nsucc-PSMA [^68Ga-4] | – | – | – | ~10 | specific accumulation | 3-4 %ID/g | – | 100 | stable

Compound | LogD (n-octanol: PBS pH7.4) (Lipophilicity) | time of peak tumor uptake postadministration (PSMA(+) LNCaP tumors; dynamic PET, LNCaP tumor) [min] | absolute tumor uptake after 3 hours postadministration (PSMA(+) LNCaP tumors; static PET, LNCaP tumor) | peak (maximum) kidney uptake (PSMA(+) LNCaP tumors) | time of peak kidney uptake postadministration (PSMA(+) LNCaP tumors) [s] | tumor-associated radioactivity after 3500 seconds (PSMA(+) LNCaP tumors; dynamic PET, LNCaP tumor) [%ID/g] | absolute tumor uptake, fold lower in comparison to ^68Ga-1 (PSMA(+) LNCaP tumors; LNCaP tumor) [fold] | specificity of tumor accumulation (PSMA(+) LNCaP tumors) | peak tumor uptake (PSMA(+) LNCaP tumors; dynamic PET) | tumor-associated activity retained for up to 3 hours (PSMA(+) LNCaP tumors; static PET, LNCaP tumor) | radiotracer intact in soluble fraction of the blood pool (Metabolism in vivo) [%] | stability with respect to changes in RCP [1]
^68Ga-DFO-pNCS-Bn-PSMA [^68Ga-7] | −2.60 ± 0.02 | – | – | ~50 %ID/g | ~1400 | 2.90 ± 0.46 | ~2.5 | specific accumulation | 3.5-4.0 %ID/g | 2.5-3.5 %ID/g | 100 | stable

Source: paper PMC5672994 (Molecular Imaging, 2017)
